Measurements reported in ChEMBL document CHEMBL1124052, “New inhibitors of human renin that contain novel Leu-Val replacements. Examination of the P1 site” (J Med Chem, 1988).
Non-standard residues stand in square brackets, D forms with d. Residues, ends and D or L forms follow the SMILES beside them. *: point of attachment. hCha = N[C@@H](CCC1CCCCC1)C(=O)O; Cha = N[C@@H](CC1CCCCC1)C(=O)O; Chg = N[C@H](C(=O)O)C1CCCCC1; Boc = CC(C)(C)OC(=O)*

Molecular target: T1, Renin (Homo sapiens) (UniProt P00797)
T1 sequence (whole entry): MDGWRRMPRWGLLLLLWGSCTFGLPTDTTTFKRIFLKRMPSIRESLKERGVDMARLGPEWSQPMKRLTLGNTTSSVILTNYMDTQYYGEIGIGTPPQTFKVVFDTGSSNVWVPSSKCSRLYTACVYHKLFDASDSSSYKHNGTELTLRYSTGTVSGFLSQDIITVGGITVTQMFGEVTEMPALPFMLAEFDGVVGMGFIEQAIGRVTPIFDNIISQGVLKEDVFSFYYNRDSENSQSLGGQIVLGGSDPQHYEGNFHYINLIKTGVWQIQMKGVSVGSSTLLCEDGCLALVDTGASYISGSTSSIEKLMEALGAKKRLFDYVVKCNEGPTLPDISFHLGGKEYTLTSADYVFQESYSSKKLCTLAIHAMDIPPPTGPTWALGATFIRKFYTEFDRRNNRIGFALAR
Experiment: (§1) Inhibition of human renal renin at pH 6
Conditions: concentration not given here
Procedure, shortened: (§2)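 Purified human renal renin (0.24 mGU) was incubated with pure human angiotensinogen (0.21 µM final) in 0.135 M maleate pH 6.0 with 3 mM EDTA, 1.4 mM PMSF, 0.44% BSA and 1% DMSO. At least three inhibitor levels bracketing the IC50 were preincubated with renin for 5.0 min at 37 °C, then reacted 10.0 min. The reaction was stopped by freezing, angiotensin I was measured by RIA, and the IC50 was taken by regression of percent inhibition.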

Point of comparison: `Cc1cc(C)c(C[C@H](NC(=O)[C@H](C)NC(=O)[C@H](Cc2ccccc2)NC(=O)OC(C)(C)C)[C@@H](O)CSC(C)C)c(C)c1`, inhibition 5%. Against it:
- CC(C)SC[C@H](O)[C@@H](NC(=O)[C@H](C)NC(=O)[C@H](Cc1ccccc1)NC(=O)OC(C)(C)C)C(c1ccccc1)c1ccccc1 — higher, 11%
- CC(C)SC[C@H](O)[C@@H](NC(=O)[C@H](Cc1c[nH]cn1)NC(=O)[C@H](Cc1ccccc1)NC(=O)OC(C)(C)C)C(c1ccccc1)c1ccccc1 — lower, 3%

Molecular target: T2, Renin (Homo sapiens, UniProt P00797)
T2 sequence (P00797 whole entry): T1 sequence (whole entry)
Experiment: as §1
Conditions: not given
Procedure, shortened: as §2

Point of comparison: `CC(C)SC[C@H](O)[C@H](CC12CC3CC(CC(C3)C1)C2)NC(=O)[C@H](Cc1c[nH]cn1)NC(=O)[C@H](Cc1ccccc1)NC(=O)OC(C)(C)C`, IC50 2500 nM. Against it:
- CC(C)SC[C@H](O)[C@@H](NC(=O)[C@H](C)NC(=O)[C@H](Cc1ccccc1)NC(=O)OC(C)(C)C)C1CCCCC1 — 1.7-fold lower, 1500 nM
- C[C@H](NC(=O)[C@H](Cc1ccccc1)NC(=O)OC(C)(C)C)C(=O)N[C@H](C=O)CC12CC3CC(CC(C3)C1)C2 — 14-fold higher, 35000 nM
- C[C@H](NC(=O)[C@H](Cc1ccccc1)NC(=O)OC(C)(C)C)C(=O)N[C@H](C=O)C(C1CCCCC1)C1CCCCC1 — 16-fold higher, 40000 nM
- CC(C)C[C@@H](C=O)NC(=O)[C@H](C)NC(=O)[C@H](Cc1ccccc1)NC(=O)OC(C)(C)C (Boc-Phe-Ala-Leu-aldehyde) — 8-fold higher, 20000 nM
- CC(C)SC[C@H](O)[C@H](Cc1ccccc1)NC(=O)[C@H](C)NC(=O)[C@H](Cc1ccccc1)NC(=O)OC(C)(C)C — 15-fold lower, 170 nM
- C[C@H](NC(=O)[C@H](Cc1ccccc1)NC(=O)OC(C)(C)C)C(=O)N[C@H](C=O)CCC1CCCCC1 (Boc-Phe-Ala-[hCha]-aldehyde) — 22-fold higher, 55000 nM
- CC(C)C[C@H](NC(=O)[C@H](Cc1cnc[nH]1)NC(=O)[C@H](Cc1ccccc1)NC(=O)OC(C)(C)C)[C@@H](O)CSC(C)C — 31-fold lower, 81 nM
- CC(C)SC[C@H](O)[C@H](CCC1CCCCC1)NC(=O)[C@H](Cc1c[nH]cn1)NC(=O)[C@H](Cc1ccccc1)NC(=O)OC(C)(C)C — 1.7-fold lower, 1500 nM
- CC(C)SC[C@H](O)[C@H](Cc1ccccc1)NC(=O)[C@H](Cc1cnc[nH]1)NC(=O)[C@H](Cc1ccccc1)NC(=O)OC(C)(C)C — 130-fold lower, 19 nM
- CC(C)SC[C@H](O)[C@H](CC1CCCCC1)NC(=O)[C@H](C)NC(=O)[C@H](Cc1ccccc1)NC(=O)OC(C)(C)C — 280-fold lower, 9 nM
- C[C@H](NC(=O)[C@H](Cc1ccccc1)NC(=O)OC(C)(C)C)C(=O)N[C@H](C=O)C1CCCCC1 (Boc-Phe-Ala-[Chg]-aldehyde) — 2.5-fold lower, 1000 nM
- CC(C)SC[C@H](O)[C@@H](NC(=O)[C@H](Cc1cnc[nH]1)NC(=O)[C@H](Cc1ccccc1)NC(=O)OC(C)(C)C)C1CCCCC1 — 17-fold lower, 150 nM
- C[C@H](NC(=O)[C@H](Cc1ccccc1)NC(=O)OC(C)(C)C)C(=O)N[C@H](C=O)CC1CCCCC1 (Boc-Phe-Ala-[Cha]-aldehyde) — 5.4-fold lower, 460 nM

Molecular target: T1, Renin (Homo sapiens)
Experiment: Inhibitory activity against human renal renin at pH 6 at concentration 10E-5 M
Conditions: not given

In the case of `CC(C)SC[C@H](O)[C@H](CCC1CCCCC1)NC(=O)[C@H](C)NC(=O)[C@H](Cc1ccccc1)NC(=O)OC(C)(C)C`, the inhibition is reported as 45%.
